Assay results from ChEMBL document CHEMBL1143349, “Novel non-peptide nociceptin/orphanin FQ receptor agonist, 1-[1-(1-Methylcyclooctyl)-4-piperidinyl]-2-[(3R)-3-piperidinyl]-1H-benzimidazole: design, synthesis, and structure-activity relationship of oral receptor occupancy in the brain for orally potent antianxiety drug” (J Med Chem, 2009).

Assays:
Mu-type opioid receptor [1] = biological target: T1, Mu-type opioid receptor (Homo sapiens, UniProt P35372); assay: Agonist activity at human mu opioid receptor expressed in CHOK1 cells by [35S]GTPgammaS binding; format: functional, cell-based, CHO-K1
T1 sequence (P35372 whole entry): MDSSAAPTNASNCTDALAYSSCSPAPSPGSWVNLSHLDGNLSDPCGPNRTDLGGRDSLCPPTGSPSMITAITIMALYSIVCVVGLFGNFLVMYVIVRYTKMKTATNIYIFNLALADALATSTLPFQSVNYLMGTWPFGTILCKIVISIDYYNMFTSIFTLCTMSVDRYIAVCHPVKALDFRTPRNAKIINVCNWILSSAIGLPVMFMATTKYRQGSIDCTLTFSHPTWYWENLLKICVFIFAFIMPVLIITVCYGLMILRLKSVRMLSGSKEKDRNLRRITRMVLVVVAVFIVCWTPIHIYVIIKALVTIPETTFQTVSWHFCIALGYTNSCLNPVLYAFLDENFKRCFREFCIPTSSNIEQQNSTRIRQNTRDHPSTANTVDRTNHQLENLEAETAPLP

[2] = biological target: T2, Delta-type opioid receptor (Homo sapiens, UniProt P41143); assay: Displacement of [3H]DPDPE from human delta opioid receptor expressed in CHOK1 cells; format: cell-based, CHO-K1
T2 sequence (P41143 whole entry): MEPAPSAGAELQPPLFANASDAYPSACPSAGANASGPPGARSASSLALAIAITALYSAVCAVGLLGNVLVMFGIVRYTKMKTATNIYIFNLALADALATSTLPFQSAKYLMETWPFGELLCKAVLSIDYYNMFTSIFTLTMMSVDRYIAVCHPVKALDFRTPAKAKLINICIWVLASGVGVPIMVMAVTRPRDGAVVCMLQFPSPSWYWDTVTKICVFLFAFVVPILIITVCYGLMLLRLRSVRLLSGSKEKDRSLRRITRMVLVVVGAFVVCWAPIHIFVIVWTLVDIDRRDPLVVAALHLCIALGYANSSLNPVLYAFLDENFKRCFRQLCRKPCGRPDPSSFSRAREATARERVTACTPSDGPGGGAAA

[3] = biological target: T3, Kappa-type opioid receptor (Homo sapiens, UniProt P41145); assay: Agonist activity at human kappa opioid receptor expressed in HEK293 cells by [35S]GTPgammaS binding; format: functional, cell-based
T3 sequence (P41145 whole entry): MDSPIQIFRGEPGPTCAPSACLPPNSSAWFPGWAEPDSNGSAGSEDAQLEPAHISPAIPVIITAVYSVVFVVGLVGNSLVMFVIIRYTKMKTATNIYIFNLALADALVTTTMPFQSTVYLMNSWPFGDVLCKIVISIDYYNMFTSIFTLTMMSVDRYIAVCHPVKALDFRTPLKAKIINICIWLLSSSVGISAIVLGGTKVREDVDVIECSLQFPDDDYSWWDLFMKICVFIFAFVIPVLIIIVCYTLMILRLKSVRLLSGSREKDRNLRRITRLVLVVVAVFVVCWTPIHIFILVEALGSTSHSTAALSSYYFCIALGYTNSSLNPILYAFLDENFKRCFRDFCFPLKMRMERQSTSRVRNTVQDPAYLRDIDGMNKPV

Mu-type opioid receptor [4] = biological target: T1, Mu-type opioid receptor; assay: Displacement of [3H]DAMGO from human mu opioid receptor expressed in CHOK1 cells; format: cell-based, CHO-K1
[5] = biological target: T3, Kappa-type opioid receptor; assay: Displacement of [3H]enadoline from human kappa opioid receptor expressed in HEK293 cells; format: cell-based
[6] = biological target: T2, Delta-type opioid receptor; assay: Agonist activity at human delta opioid receptor expressed in CHOK1 cells by [35S]GTPgammaS binding; format: functional, cell-based, CHO-K1
Nociceptin receptor [7] = biological target: T4, Nociceptin receptor (Homo sapiens, UniProt P41146); assay: Agonist activity at human NOP receptor expressed in HEK293 cells by [35S]GTPgammaS binding; format: functional, cell-based
T4 sequence (P41146 whole entry): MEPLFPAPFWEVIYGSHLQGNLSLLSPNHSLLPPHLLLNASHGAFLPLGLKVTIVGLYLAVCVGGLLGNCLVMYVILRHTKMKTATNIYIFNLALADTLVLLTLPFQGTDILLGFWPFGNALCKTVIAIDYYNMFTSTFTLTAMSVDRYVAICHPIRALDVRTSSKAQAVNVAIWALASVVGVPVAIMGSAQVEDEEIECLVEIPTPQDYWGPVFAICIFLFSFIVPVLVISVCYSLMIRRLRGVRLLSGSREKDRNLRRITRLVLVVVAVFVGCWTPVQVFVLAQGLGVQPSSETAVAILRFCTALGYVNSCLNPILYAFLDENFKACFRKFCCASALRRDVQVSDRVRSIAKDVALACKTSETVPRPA

Nociceptin receptor [8] = biological target: T4, Nociceptin receptor; assay: Displacement of [3H]N/OFQ from human NOP receptor expressed in HEK293 cells; format: cell-based
Mus musculus = assay: Ex vivo receptor occupancy of NOP receptor in ddY mouse brain at 10 mg/kg, po after 1 hr by [3H]N/OFQ binding assay; format: functional
Method in brief: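 Male ddY mice (5-6 week), water-deprived 24 h, dosed orally at 10 mg/kg in 0.1% methylcellulose. Brain removed 1 h later; cerebellum and medulla discarded, membranes prepared at 4 °C. Membranes (160 µg protein) incubated with 0.3 nM [3H]N/OFQ, 30 min, 25 °C; filtration read-out. Nonspecific binding with 1 µM N/OFQ. Occupancy is inhibition of specific binding versus vehicle-treated mice, three mice, mean ± SEM.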

[9] = biological target: T2, Delta-type opioid receptor; assay: Displacement of [3H]DPDPE from human delta opioid receptor expressed in CHOK1 cells at 1 uM; format: cell-based; settings: CHO-K1

SMILES	EC50 (Mu-type opioid receptor [1]) [nM]	Ki [2] [nM]	EC50 [3] [nM]	Ki (Mu-type opioid receptor [4]) [nM]	Ki [5] [nM]	EC50 [6] [nM]	EC50 (Nociceptin receptor [7]) [nM]	Ki (Nociceptin receptor [8]) [nM]	Activity (Mus musculus) [%]	Activity [9] [%]
CN1CCC[C@H](c2nc3ccccc3n2C2CCN(C3(C)CCCCCCC3)CC2)C1	71	110	13	11	10	389	1.6	0.24		
CN1CCC[C@@H](c2nc3ccccc3n2C2CCN(C3(C)CCCCCCC3)CC2)C1	67	> 500	70	3.7	25	2190	1.4	0.2	61	
CC1(N2CCC(n3c(-c4cccc(S(C)(=O)=O)c4)nc4ccccc43)CC2)CCCCCCC1	288			6.3			1.6	0.15	34	
CC1(N2CCC(n3c(-c4cccc(OCCO)c4)nc4ccccc43)CC2)CCCCCCC1	> 393	9.5	48	11	43		2.6	0.3	38	
CC1(N2CCC(n3c(-c4ccc(F)c(Cl)c4)nc4ccccc43)CC2)CCCCCCC1	759			45					31	
CC1(N2CCC(n3c([C@@H]4CCCNC4)nc4ccccc43)CC2)CCCCCCC1		> 667	80		23.1	4700			53	
CC1(N2CCC(n3c(-c4cccc(C(F)(F)F)c4)nc4ccccc43)CC2)CCCCCCC1	10000	58	1580	65	352		5.7	0.63	3.2	
CC1(N2CCC(n3c(-c4cccc(CN)c4)nc4ccccc43)CC2)CCCCCCC1	340	140	154	20	72				30	
CC1(N2CCC(n3c(-c4ccc5cc[nH]c5c4)nc4ccccc43)CC2)CCCCCCC1	8630			151			13	1.7	-10	
CC1(N2CCC(n3c([C@H]4CCCNC4)nc4ccccc43)CC2)CCCCCCC1		168	8.4		9.2	514				
CC1CN(c2nc3ccccc3n2C2CCN(C3(C)CCCCCCC3)CC2)CC(C)N1 (configuration not stated)	193		18	21	15					29
CC1(N2CCC(n3cnc4ccccc43)CC2)CCCCCCC1				11						
CC1(N2CCC(n3c(-c4cc5ccccc5o4)nc4ccccc43)CC2)CCCCCCC1	3670			102			3.1	0.53	34	
